Consider one compound from ChEMBL document CHEMBL1121485, “Antiestrogens. Synthesis and evaluation of mammary tumor inhibiting activity of 1,1,2,2-tetraalkyl-1,2 -diphenylethanes” (1980).

For assay [1], the target named is T1, Estrogen receptor (Bos taurus) (UniProt Q9XSB5+P49884). Put plainly: Association constant for Estrogen receptor. It counts as protein assay.
Assay [2] concerns the target T1, Estrogen receptor (Bos taurus). Put plainly: Relative binding affinity for Estrogen receptor compared to 17-beta-estradiol. The class given is protein assay.
The target of assay [3] is T2, Estrogen receptor (Mus musculus) (UniProt O08537+P19785). Put plainly: Uterotrophic effect in mice as uterus dry weight(mg) compared to body weight(g) at 0 ug/day dose. The class given is functional, tissue-based. In a few lines: (§1)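 Mice aged 20 days at start, dosed sc once daily for 3 days (0.1 mL injections, arachis oil vehicle); vehicle-only control group. Killed 24 h after last dose; body weight recorded; uteri fixed in Bouin's solution 12 h, trimmed of connective tissue, washed with saturated alcoholic LiCl, dried 100 °C for 24 h, then weighed.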
T2 sequence (O08537 whole entry, looked up): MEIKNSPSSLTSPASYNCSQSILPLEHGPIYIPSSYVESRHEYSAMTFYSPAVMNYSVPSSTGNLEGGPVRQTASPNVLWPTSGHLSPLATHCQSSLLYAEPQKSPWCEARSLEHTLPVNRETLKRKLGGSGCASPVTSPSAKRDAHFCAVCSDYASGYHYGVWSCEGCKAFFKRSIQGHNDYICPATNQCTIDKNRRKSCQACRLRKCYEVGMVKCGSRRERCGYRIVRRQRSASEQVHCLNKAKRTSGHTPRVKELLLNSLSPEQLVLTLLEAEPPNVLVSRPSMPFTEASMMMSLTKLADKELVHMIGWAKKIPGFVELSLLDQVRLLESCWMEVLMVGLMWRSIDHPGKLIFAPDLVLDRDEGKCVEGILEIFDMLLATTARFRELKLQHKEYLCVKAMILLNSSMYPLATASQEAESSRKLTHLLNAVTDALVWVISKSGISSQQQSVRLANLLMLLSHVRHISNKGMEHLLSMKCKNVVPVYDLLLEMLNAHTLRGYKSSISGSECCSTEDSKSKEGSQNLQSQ
T2 sequence (P19785 whole entry, looked up): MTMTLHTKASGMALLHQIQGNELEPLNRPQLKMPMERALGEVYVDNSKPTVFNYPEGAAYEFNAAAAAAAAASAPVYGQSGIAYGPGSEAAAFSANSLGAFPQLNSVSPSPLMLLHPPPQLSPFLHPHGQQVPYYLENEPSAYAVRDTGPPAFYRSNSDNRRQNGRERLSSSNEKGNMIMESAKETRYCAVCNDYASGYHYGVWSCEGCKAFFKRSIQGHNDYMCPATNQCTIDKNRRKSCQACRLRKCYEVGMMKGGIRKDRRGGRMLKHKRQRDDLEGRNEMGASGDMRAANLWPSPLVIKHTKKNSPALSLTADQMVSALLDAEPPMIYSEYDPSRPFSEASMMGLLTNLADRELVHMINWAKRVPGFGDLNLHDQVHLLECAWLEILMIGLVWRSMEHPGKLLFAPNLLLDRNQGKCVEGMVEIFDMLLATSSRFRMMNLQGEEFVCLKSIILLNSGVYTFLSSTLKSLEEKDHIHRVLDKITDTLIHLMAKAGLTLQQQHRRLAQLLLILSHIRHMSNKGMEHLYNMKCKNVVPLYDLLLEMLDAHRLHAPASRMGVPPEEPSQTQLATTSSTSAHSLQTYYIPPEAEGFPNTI

In assay [4] the target is T2, Estrogen receptor (Mus musculus). Put plainly: Uterotrophic effect in mice as uterus dry weight(mg) compared to body weight(g) at 100 ug/day dose. It counts as functional, tissue-based. In a few lines:
as §1

The target is the same in assay [5]. Put plainly: Uterotrophic effect in mice as uterus dry weight(mg) compared to body weight(g) at 25 ug/day dose. The class given is functional, tissue-based. In a few lines:
as §1

Assay [6] shares this target. Put plainly: Uterotrophic effect in mice as uterus dry weight(mg) compared to body weight(g) at 5 ug/day dose. The class given is functional, tissue-based. In a few lines: as §1
Assay [7] shares this target. Put plainly: Anti-uterotrophic effect in mice as uterus dry weight(mg) compared to body weight(g) at 0 ug/day dose. It counts as functional, tissue-based. In short, it runs like this: as §1
For assay [8] the target is unchanged. Put plainly: Anti-uterotrophic effect in mice as uterus dry weight(mg) compared to body weight(g) at 100 ug/day dose. It counts as functional, tissue-based. In a few lines: as §1
Assay [9] shares this target. Put plainly: Uterotrophic effect in mice as uterus dry weight(mg) compared to body weight(g) at 500 ug/day dose. The class given is functional, tissue-based. In a few lines: as §1
Assay [10] has the same target. Put plainly: Anti-uterotrophic effect in mice as uterus dry weight(mg) compared to body weight(g) at 25 ug/day dose. It counts as functional, tissue-based. In short, it runs like this:
as §1

Assay [11] shares this target. Put plainly: Anti-uterotrophic effect in mice as uterus dry weight(mg) compared to body weight(g) at 5 ug/day dose. It counts as functional, tissue-based. In a few lines:
as §1

The target is the same in assay [12]. Put plainly: Anti-uterotrophic effect in mice as uterus dry weight(mg) compared to body weight(g) at 50 ug/day dose. The class given is functional, tissue-based. In short, it runs like this: as §1
The target of assay [13] is T1, Estrogen receptor (Bos taurus). Put plainly: Ratio of association constants for estradiol and compound in estrogen receptor binding assay. The class given is protein assay.
For assay [14], the species on record is Mus musculus. Put plainly: Inhibition of estrone-stimulated uterine growth in mice at 5 ug.
The species named for assay [15] is Mus musculus. Put plainly: Inhibition of estrone-stimulated uterine growth in mice at 25 ug.
Assay [16] is filed under the species Mus musculus. Put plainly: Inhibition of estrone-stimulated uterine growth in mice at 50 ug.
The species named for assay [17] is Mus musculus. Put plainly: Inhibition of estrone-stimulated uterine growth in mice at 100 ug.

In turn, `CC(C)(c1ccc(O)c(O)c1)C(C)(C)c1ccc(O)c(O)c1` displayed a Ka in assay [1] of 4e+07 M⁻¹. Also, in assay [2], the RA is 0.006. Further, the Effect came out at 9.6 in assay [3]; 10 in [4]; 8.9 in assay [5]; 9.7 in assay [6]; 15.7 in assay [7]; 28.4 in assay [8]. For the same compound, the Effect in [9] was determined as 12.5; in assay [10], 35; in [11] it was 38.6; in assay [12] it was 32.8. In assay [13], the RAC is 0.0056. Moreover, the Inhibition worked out at 6.8% in the assay listed under Mus musculus [14], 21.5% in the assay listed under Mus musculus [15], 30.4% in the assay filed under Mus musculus [16] and 45.5% in the assay filed under Mus musculus [17].
